In general, CC50 refers to the concentration at which the toxic effect on the cells reaches its halfway point. Low readings indicate harm at low concentration, high ones better tolerance by the cells. A word on the EC50: it is the concentration that produces a half-maximal response.

This is an account of results in ChEMBL document CHEMBL3120097, “HCV NS5A replication complex inhibitors. Part 4. Optimization for genotype 1a replicon inhibitory activity” (J Med Chem, 2014).

Structures are written as SMILES.

Data set [1] in a line: Cytotoxicity against bovine MDBK cells after 3 days by CellTitre-Blue assay. Format: cell-based, Bos taurus. The conditions noted are these: cattle.
Data set [2] relates to Hepatitis C virus. The data set is described as follows: Antiviral activity against HCV genotype 4a. Format: functional, organism-based, Hepacivirus hominis.
The test system of data set [3] is Hepatitis C virus. The data set is described as follows: Antiviral activity against HCV genotype 2a JFH. Format: functional, organism-based, Hepacivirus hominis. The conditions noted are these: subtype 2a JFH.
In data set [4] the test system is Bovine viral diarrhea virus 1. Kind of data set: Antiviral activity against BVDV infected in bovine MDBK cells after 72 hrs by luciferase reporter gene assay. Format: functional, organism-based. The conditions noted are these: Bovine viral diarrhea virus isolates and strains. On the technique in general: A reporter such as luciferase makes a cellular process visible.

Data set [5] deals with Hepatitis C virus. Kind of data set: Antiviral activity against HCV genotype 1a H77c infected in human HuH7 cells after 3 days by luciferase reporter gene assay. Format: functional, organism-based, Hepacivirus hominis. The conditions noted are these: Huh-7, 72 h. In short, it runs like this:
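Titrated compounds in 384-well plates seeded with replicon cells, 2.4 × 10³/well in DMEM with 4% FCS, final DMSO 0.5% v/v; 3 days at 37 °C. Renilla luciferase read with EnduRen substrate at […] final after ≥1 h at 37 °C; EC₅₀ from four-parameter logistic fit.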

Data set [6] relates to Hepatitis C virus. Kind of data set: Antiviral activity against HCV genotype 1b infected in human HuH7 cells after 72 hrs by FRET assay. Format: functional, organism-based, Hepacivirus hominis. The conditions noted are these: Huh-7, 72 h. In short, it runs like this:
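Replicon cells seeded 10K/well, attached overnight; compounds added with 0.5% v/v DMSO vehicle controls, typically 72 h. Alamar blue read first, then cells PBS-rinsed and lysed with reagent holding 150 mM NaCl and 20 μM final EDANS/DABCYL NS3 protease peptide; kinetic fluorescence 340/490 nm. EC₅₀ = concentration halving background-subtracted FRET signal versus DMSO wells.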

The test system of data set [7] is Hepatitis C virus. Kind of data set: Antiviral activity against HCV genotype 1a H77c infected in human HuH7 cells after 5 days by ELISA. The class given is functional, organism-based, Hepacivirus hominis. The following applies: Huh-7, 120 h. In short, it runs like this:
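Genotype 1a (H77c) replicon cells, 1.5 × 10⁴/well in DMEM + 10% FBS, attached overnight at 37 °C; serially diluted compounds (in FBS-free DMEM) added, 5 days at 37 °C. Cells dried overnight at 37 °C to fix, Triton-permeabilized, casein-blocked; NS5A antiserum then HRP secondary, chemiluminescent read. Inhibition relative to untreated wells; background set with 500 nM NS3 inhibitor.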
In general terms: In an ELISA, binding on a coated surface is turned into a signal by an enzyme label.

Data set [8] is described as follows: Cytotoxicity against human Huh7.5 cells. The class given is cell-based, Huh-7.
Data set [9] relates to Hepatitis C virus. The data set is described as follows: Antiviral activity against HCV genotype 1a H77c infected in human HuH7 cells after 72 hrs. The conditions noted are these: Huh-7, 72 h.

`O=C(Nc1ccc(/C=C/c2ccc(NC(=O)[C@@H]3CCCN3C(=O)Cc3ccccc3)cc2)cc1)[C@@H]1CCCN1C(=O)Cc1ccccc1`: the CC50 at 72 h in data set [1] is over 30000 nM. The EC50 in data set [2] was 157 nM; in data set [3] it was 79 nM; in data set [4], over 5000 nM.

For `O=C(Nc1ccc(C#Cc2ccc(NC(=O)[C@@H]3CCCN3C(=O)Cc3ccccc3)cc2)cc1)[C@@H]1CCCN1C(=O)Cc1ccccc1`, the EC50 in data set [5] and in data set [4] was over 10000 nM throughout. The molecule also registered a cytotoxic concentration (CC50) at 72 h in data set [1] of over 10000 nM.

For the molecule `O=C(Nc1ccc(-c2cc(-c3ccc(NC(=O)[C@@H]4CCCN4C(=O)Cc4ccccc4)cc3)[nH]n2)cc1)[C@@H]1CCCN1C(=O)Cc1ccccc1`, the EC50 is 4.8 nM in data set [6], 1370 nM in data set [5] and over 10000 nM in data set [4]. The molecule also yielded a CC50 at 72 h in [1] of over 10000 nM.

In the case of `O=C(Nc1ccc(/C=C/c2ccc(NC(=O)[C@@H]3CCCN3C(=O)c3ccccc3)cc2)cc1)[C@@H]1CCCN1C(=O)c1ccccc1`, the EC50 in [6] is 100 nM; in [5], 6300 nM; in data set [4], over 5000 nM. Further, the CC50 at 72 h in [1] is over 10000 nM.

Regarding `COc1cccc2c(C(=O)N3CCC[C@H]3C(=O)Nc3ccc(-c4cc(-c5ccc(NC(=O)[C@@H]6CCCN6C(=O)c6nc(Cl)cc7c(OC)cccc67)cc5)[nH]n4)cc3)nc(Cl)cc12`, the EC50 is 11 nM in data set [6], 120 nM in data set [5] and over 10000 nM in [4]. In data set [1], this molecule displayed a 50% cytotoxic concentration (CC50) at 72 h of over 10000 nM.

As for `COc1cccc2c(C(=O)N3CCC[C@H]3C(=O)Nc3ccc(C#Cc4ccc(NC(=O)[C@@H]5CCCN5C(=O)c5nc(Cl)cc6c(OC)cccc56)cc4)cc3)nc(Cl)cc12`, the results for the EC50 in data set [6], in [5] and in [4] were 23 nM, 18 nM and over 10000 nM, respectively. Further, the CC50 at 72 h in [1] was over 10000 nM.

As for `COc1cccc2c(C(=O)N3CCC[C@H]3C(=O)Nc3ccc(-c4cnc(-c5ccc(NC(=O)[C@@H]6CCCN6C(=O)c6nc(Cl)cc7c(OC)cccc67)cc5)o4)cc3)nc(Cl)cc12`, the EC50 in [6] is 34 nM; in [5] it was 52 nM; in data set [4], over 10000 nM. The molecule also showed a CC50 at 72 h in [1] of over 10000 nM.

As for `COc1cccc2c(C(=O)N3CCC[C@H]3C(=O)Nc3ccc(/C=C/c4ccc(NC(=O)[C@@H]5CCCN5C(=O)c5nc(Cl)cc6c(OC)cccc56)cc4)cc3)nc(Cl)cc12`, the 50% effective concentration (EC50) in data set [6] was 7 nM; in data set [7] it was 37 nM; in data set [2], over 1000 nM; in data set [3], 2.2 nM; in data set [4] it was over 10000 nM. For the same molecule, the CC50 at 72 h in data set [1] was over 10000 nM. The molecule also yielded a CC50 in data set [8] of over 10000 nM.

As for `O=C(Nc1ccc(-c2cnc(-c3ccc(NC(=O)[C@@H]4CCCN4C(=O)Cc4ccccc4)cc3)o2)cc1)[C@@H]1CCCN1C(=O)Cc1ccccc1`, the figures for the concentration for a half-maximal effect (EC50) in [5] and in data set [4] were 1510 nM and over 10000 nM, respectively. For the same molecule, the CC50 at 72 h in data set [1] amounted to 3300 nM.

As for `O=C(Nc1ccc(/C=C/c2ccc(NC(=O)[C@@H]3CCCN3C(=O)c3nc(Cl)cc4ccccc34)cc2)cc1)[C@@H]1CCCN1C(=O)c1nc(Cl)cc2ccccc12`, the results for the half-maximal effective concentration (EC50) in data set [6], in [7] and in data set [4] were 23 nM, 62 nM and over 10000 nM, respectively. Moreover, in data set [1], the CC50 at 72 h is over 10000 nM.

In the case of `O=C(Nc1ccc(/C=C/c2ccc(NC(=O)[C@@H]3CCCN3C(=O)c3cc4ccccc4cn3)cc2)cc1)[C@@H]1CCCN1C(=O)c1cc2ccccc2cn1`, the EC50 in [6] was 280 nM; in data set [9], 3100 nM; in data set [4] it was over 5000 nM. For the same molecule, the CC50 at 72 h in data set [1] is over 10000 nM.

Take `COc1cccc2nc(C(=O)N3CCC[C@H]3C(=O)Nc3ccc(/C=C/c4ccc(NC(=O)[C@@H]5CCCN5C(=O)c5ccc6c(OC)cccc6n5)cc4)cc3)ccc12`: the EC50 in [6] is 971 nM; in [7] it was over 10000 nM; in [4] it was over 10000 nM. The molecule further gave a CC50 at 72 h in data set [1] of over 10000 nM.

`O=C(Nc1ccc(/C=C/c2ccc(NC(=O)[C@@H]3CCCN3C(=O)c3nccc4ccc(Cl)cc34)cc2)cc1)[C@@H]1CCCN1C(=O)c1nccc2ccc(Cl)cc12`: the half-maximal effective concentration (EC50) in data set [6] is 36 nM; in data set [7], over 10000 nM; in [4], over 10000 nM. Moreover, the CC50 at 72 h in data set [1] is over 10000 nM.
